Test results as given in ChEMBL document CHEMBL2346497, “Synthesis of novel cognition enhancers with pyrazolo[5,1-c][1,2,4]benzotriazine core acting at γ-aminobutyric acid type A (GABA(A)) receptor” (Bioorg Med Chem, 2013).
Calls of active or inactive are those of the source. The calls are words filed in the database; no cut-off is given here.

Legend:
[1] = Displacement of [3H]Ro15-1788 from GABA-A receptor benzodiazepine binding site in bovine cerebral cortex membranes after 1 hr; assay type: cell membranes, Bos taurus, Membrane
[2] = species on record: Bos taurus; test: Displacement of [3H]Ro15-1788 from GABA-A receptor benzodiazepine binding site in bovine cerebral cortex membranes at 10 uM after 1 hr; assay type: cell membranes; settings: Membrane
[3] = test system: Mus musculus; test: Neurotoxicity in CD1 albino mouse assessed as decrease in number of falls from rotating rod at 30 mg/kg, po by rota-rod test relative to control; assay type: toxicity, organism-based; design: dose 30 mg/kg, route oral; settings: in vivo, TDE = time-dependent effect
Outline: (§1)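 Motor coordination was tested on a rota-rod turning at 24 rpm in male CD-1 mice dosed po in 1% CMC. Falls within 30 s were counted at a pretest and at 15, 30, 45 and 60 min after dosing. Each value is the mean of five mice, compared with CMC-treated controls.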

[4] = test system: Mus musculus; test: Anticonvulsant activity in CD1 albino mouse assessed as protection against pentylenetetrazole-induced convulsions at 10 mg/kg, po administered 30 mins prior to pentylenetetrazole challenge measured over 30 mins (reference value: 7.1%); assay type: functional
[5] = test system: Rattus norvegicus; test: Procognitive effect in Harlan Wistar rat assessed as exploring time of familiar rat during social investigatory behaviour at 10 mg/kg, po administered 30 mins prior to testing measured for 5 mins by social learning test (reference value: 27.6 secs); assay type: functional
[6] = test system: Rattus norvegicus; test: Procognitive effect in Harlan Wistar rat assessed as decrease in exploring time of unfamiliar rat during social investigatory behaviour at 10 mg/kg, po administered 30 mins prior to testing measured for 5 mins by social learning test relative to control; assay type: functional, organism-based; design: dose 10 mg/kg
[7] = test system: Mus musculus; test: Cognitive enhancing effect in CD1 albino mouse assessed as increase in retention latency at 1 to 30 mg/kg, po administered 30 mins prior to testing measured after 24 hrs by passive avoidance test relative to control; assay type: functional, organism-based
Outline: (§2)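 Step-through passive avoidance in male CD-1 mice (22–24 g). Test drugs were given po, suspended in 1% carboxymethylcellulose at 10 ml/kg, 30 min before the training session. For the antiamnesic arm, scopolamine 1.5 mg/kg was injected immediately after punishment. Retention latency was compared with CMC-treated controls, n = 10–12 mice per group.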

[8] = test system: Mus musculus; test: Antiamnesic activity in CD1 albino mouse assessed as reversal of scopolamine-induced amnesia at 1 mg/kg, po administered 30 mins prior to scopolamine challenge measured after 24 hrs by passive avoidance test; assay type: functional, organism-based; design: dose 1 mg/kg; outline: as §2
[9] = test system: Mus musculus; test: Anxiolytic activity in CD1 albino mouse assessed as increase in time spent in illuminated side at 10 to 30 mg/kg, po administered 30 mins prior to testing measured for 5 mins by light-dark box test; assay type: functional, organism-based
Outline: (§3)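 Light/dark box: two equal acrylic compartments, one lit by a 60 W lamp, joined by a floor-level opening. Male CD-1 mice were dosed po in 1% CMC 30 min before the test, then placed in the centre of the lit side facing away from the dark side. Over 5 min, transfers and time in the light side were recorded, n = 8 mice per group.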

[10] = test system: Rattus norvegicus; test: Procognitive effect in Harlan Wistar rat assessed as exploring time of familiar rat during social investigatory behaviour at 30 mg/kg, po administered 30 mins prior to testing measured for 5 mins by social learning test (reference value: 27.6 secs); assay type: functional
[11] = test system: Rattus norvegicus; test: Procognitive effect in Harlan Wistar rat assessed as decrease in exploring time of unfamiliar rat during social investigatory behaviour at 30 mg/kg, po administered 30 mins prior to testing measured for 5 mins by social learning test relative to control; assay type: functional, organism-based; design: dose 30 mg/kg
[12] = test system: Mus musculus; test: Cognitive enhancing effect in CD1 albino mouse assessed as increase in retention latency at 3 to 30 mg/kg, po administered 30 mins prior to testing measured after 24 hrs by passive avoidance test relative to control; assay type: functional, organism-based; outline: as §2
[13] = test system: Mus musculus; test: Antiamnesic activity in CD1 albino mouse assessed as reversal of scopolamine-induced amnesia at 3 mg/kg, po administered 30 mins prior to scopolamine challenge measured after 24 hrs by passive avoidance test; assay type: functional, organism-based; design: dose 3 mg/kg
[14] = test system: Mus musculus; test: Cognitive enhancing effect in CD1 albino mouse assessed as increase in retention latency at 1 to 10 mg/kg, po administered 30 mins prior to testing measured after 24 hrs by passive avoidance test relative to control; assay type: functional, organism-based; outline: as §2
[15] = test system: Rattus norvegicus; test: Procognitive effect in Harlan Wistar rat assessed as decrease in exploring time of unfamiliar rat during social investigatory behaviour at 10 to 100 mg/kg, po administered 30 mins prior to testing measured for 5 mins by social learning test relative to control; assay type: functional, organism-based
[16] = test system: Rattus norvegicus; test: Procognitive effect in Harlan Wistar rat assessed as exploring time of familiar rat during social investigatory behaviour at 100 mg/kg, po administered 30 mins prior to testing measured for 5 mins by social learning test (reference value: 27.6 secs); assay type: functional
[17] = test system: Mus musculus; test: Cognitive enhancing effect in CD1 albino mouse assessed as increase in retention latency at 1 to 100 mg/kg, po administered 30 mins prior to testing measured after 24 hrs by passive avoidance test relative to control; assay type: functional, organism-based; outline: as §2
[18] = test system: Mus musculus; test: Anxiolytic activity in CD1 albino mouse assessed as increase in time spent in illuminated side at 30 mg/kg, po administered 30 mins prior to testing measured for 5 mins by light-dark box test; assay type: functional, organism-based; design: dose 30 mg/kg; outline: as §3
[19] = test system: Mus musculus; test: Neurotoxicity in CD1 albino mouse assessed as decrease in number of falls from rotating rod at 10 mg/kg, po by rota-rod test relative to control; assay type: toxicity, organism-based; design: dose 10 mg/kg, route oral; settings: in vivo, TDE = time-dependent effect; outline: as §1
[20] = test system: Mus musculus; test: Anxiolytic activity in CD1 albino mouse assessed as increase in time spent in illuminated side at 10 mg/kg, po administered 30 mins prior to testing measured for 5 mins by light-dark box test; assay type: functional, organism-based; design: dose 10 mg/kg
Outline: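 Male CD-1 mice (22–24 g) were dosed po at 10 ml/kg with drug suspended in 1% carboxymethylcellulose, 30 min before the test. Each mouse was placed in the centre of the lit compartment of a two-compartment light/dark box, facing away from the dark side, and explored for 5 min. Transfers and time in the light side were recorded. Values are means of eight mice, analysed by ANOVA with Scheffé post-hoc.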

[21] = test system: Mus musculus; test: Anxiolytic activity in CD1 albino mouse assessed as increase in time spent in illuminated side at 10 mg/kg, po administered 30 mins prior to testing measured for 5 mins by light-dark box test in presence of flumazenil; assay type: functional, organism-based; design: dose 10 mg/kg
Outline: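 This is the mouse light/dark box (male CD-1, 22–24 g) with flumazenil added at 100 mg/kg po. Drugs were suspended in 1% CMC and given po at 10 ml/kg, 30 min before testing. Mice started in the centre of the lit side and explored for 5 min. Transfers and time in the light side were scored. Values are means of eight mice, compared with flumazenil-treated mice.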

## NC(=O)c1cnn2c1n[n+]([O-])c1ccc(OCc3ccccc3)cc12
[1]
  Ki: 324 nM

## Cc1noc(-c2cnn3c2n[n+]([O-])c2ccc(OCc4cccs4)cc23)n1
[1]
  Ki: 1620 nM

## CN(C)/C=N/C(=O)c1cnn2c1n[n+]([O-])c1ccc(OCc3ccncc3)cc12
[1]
  Ki: 515 nM

## Cc1cnn2c1n[n+]([O-])c1ccc(OCc3ccco3)cc12
[1]
  Ki: 30.9 nM

## Cn1cnc(-c2cnn3c2n[n+]([O-])c2ccc(OCc4ccccc4)cc23)n1
[2]
  inhibition: 50%

## NC(=O)c1cnn2c1n[n+]([O-])c1ccc(OCc3cccs3)cc12
[1]
  Ki: 960 nM

## [O-][n+]1ccc(COc2ccc3c(c2)n2ncc(I)c2n[n+]3[O-])cc1
[1]
  Ki: 20.4 nM

## Cc1noc(-c2cnn3c2n[n+]([O-])c2ccc(OCc4ccccc4)cc23)n1
[1]
  Ki: 70.7 nM
[3]
  Activity: tde
[4]
  Activity: 10%
[5]
  Time: 43.1 s
[6]
  Activity: inactive
[7]
  Activity: Active
[8]
  Activity: Active
[9]
  Activity: Active

## Cc1cnn2c1n[n+]([O-])c1ccc(Cl)cc12
[1]
  Ki: 315 nM

## Cc1cnn2c1nnc1ccc(Cl)cc12
[1]
  Ki: 400 nM

## Cn1ncnc1-c1cnn2c1n[n+]([O-])c1ccc(OCc3ccccc3)cc12
[2]
  inhibition: 46%

## NC(=O)CN1CCCC1=O [PIRACETAM]
[10]
  Time: 46.3 s
[11]
  Activity: inactive

## Cc1noc(-c2cnn3c2n[n+]([O-])c2ccc(OCc4ccncc4)cc23)n1
[12]
  Activity: Active
[1]
  Ki: 453 nM
[3]
  Activity: tde
[4]
  Activity: 10%
[13]
  Activity: Active
[5]
  Time: 44.6 s
[6]
  Activity: inactive
[9]
  Activity: Active

## [O-][n+]1nc2c(I)cnn2c2cc(NCc3ccccn3)ccc21
[1]
  Ki: 0.72 nM

## [O-][n+]1nc2c(I)cnn2c2cc(NCc3ccco3)ccc21
[1]
  Ki: 0.23 nM

## NC(=O)c1cnn2c1n[n+]([O-])c1ccc(OCc3ccncc3)cc12
[1]
  Ki: 1200 nM

## Cc1cnn2c1n[n+]([O-])c1ccc(OCc3ccnc(Cl)c3)cc12
[1]
  Ki: 7.49 nM

## [O-][n+]1nc2c(I)cnn2c2cc(NCc3ccncc3)ccc21
[1]
  Ki: 0.33 nM

## [O-][n+]1nc2c(-c3ncn[nH]3)cnn2c2cc(OCc3ccccc3)ccc21
[1]
  Ki: 325 nM
[3]
  Activity: tde
[4]
  Activity: 0%
[5]
  Time: 40.3 s
[6]
  Activity: inactive
[8]
  Activity: Active
[14]
  Activity: Active
[9]
  Activity: Active

## CN(C)/C=N/C(=O)c1cnn2c1n[n+]([O-])c1ccc(OCc3ccccc3)cc12
[1]
  Ki: 86.6 nM

## [O-][n+]1nc2c(I)cnn2c2cc(OCc3cccs3)ccc21
[10]
  Time: 42.3 s
[15]
  Activity: inactive
[3]
  Activity: tde
[4]
  Activity: 0%
[5]
  Time: 32.5 s
[16]
  Time: 41.9 s
[17]
  Activity: Active
[8]
  Activity: Active
[18]
  Activity: Active

## CN(C)/C=N/C(=O)c1cnn2c1n[n+]([O-])c1ccc(OCc3cccs3)cc12
[1]
  Ki: 620 nM

## [O-][n+]1nc2c(-c3ncn[nH]3)cnn2c2cc(OCc3ccncc3)ccc21
[1]
  Ki: 168 nM

## CN1C(=O)CN=C(c2ccccc2)c2cc(Cl)ccc21 [DIAZEPAM]
[19]
  Activity: tde
[20]
  Activity: Active
[4]
  Activity: 100%
[21]
  Activity: inactive
